Active and inactive are the calls of the source. The calls are words filed in the database; no cut-off is given here.
How the values were obtained:
HepG2 = assay: Cytotoxicity against human HepG2 cells assessed as reduction in cell viability at 25 uM measured after 24 hrs by Cell-titre blue assay; type: toxicity, cell-based; conditions: hepg2, 24 h
Outline: (§1)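 HepG2 (DMEM) or ARPE-19 (DMEM/F12) cells seeded at 1 × 10⁴ per well. Next day given medium with 2% FBS and 1 g/L glucose containing 25 μM compound, for 24 h at 37 °C. CellTiter Blue then added for 4 h; fluorescence read at 560/590 nm. Viability expressed as % of DMSO-treated cells; at least three independent measurements.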

ARPE-19 = assay: Cytotoxicity against human ARPE-19 cells assessed as reduction in cell viability at 25 uM measured after 24 hrs by Cell-titre blue assay; type: toxicity, cell-based; conditions: arpe-19, 24 h; outline: as §1
U2OS [1] = assay: Effect on His-tagged human P23H rhodopsin expressed in U2OS cells assessed as increase localization of P23H rhodopsin using […] as substrate at 17 to 20 uM incubated for overnight and measured by immunofluorescence microscopy analysis; type: functional, cell-based; conditions: dose 17-20 µM, time 12.0 hrs
Outline: (§2)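 U2OS cells stably carrying C-terminal His-tagged human P23H rhodopsin, grown on polylysine coverslips. Incubated overnight in the dark with 1 μg/mL tetracycline plus compound at 17 or 20 μM (DMSO ≤0.1%); 9-cis-retinal at 5 μM serves as control. Cells fixed in 4% PFA. Surface rhodopsin stained with RetP1 before permeabilisation, total rhodopsin with anti-His after 0.1% Triton. Epifluorescence imaging, 3 independent experiments.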

Bos taurus = species: Bos taurus; assay: Binding affinity to bovine opsin assessed as rate constant preincubated for 30 mins followed by […] addition and measured after 30 mins by UV-visible spectra method; conditions: time 60.0 min
Outline: (§3)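 Opsin from bovine rod outer segments diluted to ~20-25 μM in PBS with 1% N-dodecyl-β-maltoside. Bleached with 532 nm green light, then pre-incubated with compound for 30 min at room temperature. 9-cis-retinal added, equimolar to opsin. Isorhodopsin formation read at 485 nm over 0–29 min. One-phase association fit gives the pseudo-first-order k, compared with DMSO vehicle. At least three repeats.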

U2OS [2] = assay: Effect on His-tagged human P23H rhodopsin expressed in U2OS cells assessed as increase localization of P23H rhodopsin using […] as substrate at 17 uM incubated for overnight and measured by immunofluorescence microscopy analysis; type: cell-based; conditions: time 12.0 hrs; outline: as §2
Rhodopsin (Bos taurus) = Rhodopsin (Bos taurus) (UniProt P02699); assay: Binding affinity to bovine rhodopsin assessed as rate constant preincubated for 30 mins followed by […] addition and measured after 30 mins by UV-visible spectra method; conditions: time 60.0 min; outline: as §3
[3] = Half life of compound; type: physicochemical

Rhodopsin (Bos taurus), sequence (P02699 whole entry): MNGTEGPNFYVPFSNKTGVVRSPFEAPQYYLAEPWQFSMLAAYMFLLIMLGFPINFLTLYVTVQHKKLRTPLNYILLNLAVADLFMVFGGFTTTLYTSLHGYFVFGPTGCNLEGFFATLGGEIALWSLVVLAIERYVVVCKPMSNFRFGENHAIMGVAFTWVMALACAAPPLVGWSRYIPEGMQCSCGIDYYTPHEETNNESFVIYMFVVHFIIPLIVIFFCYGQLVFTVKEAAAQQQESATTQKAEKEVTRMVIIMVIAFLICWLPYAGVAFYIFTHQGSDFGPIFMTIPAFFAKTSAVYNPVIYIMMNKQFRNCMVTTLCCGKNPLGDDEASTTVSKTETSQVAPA

K (Bos taurus) | Compound | Activity (HepG2) | Activity (ARPE-19) | Activity (U2OS [1]) | further results
 | CC1=C(/C=C/C(C)N2CCc3cc(C=O)ccc3C2)C(C)(C)CCC1 (stereo unspecified) | Non-Toxic | Non-Toxic |  | 
 | C=C(C(=O)Nc1ccc(NC(=O)c2c(C)cccc2C)cc1)C(F)(F)F |  |  | Active | 
0.62 min⁻¹ | NC(=O)c1ccc(N2CCN(C(=O)c3cc(C(F)(F)F)cc(C(F)(F)F)c3)CC2)cc1 | Non-Toxic | Non-Toxic | Active | 
 | O=Cc1ccc(COC(=O)c2cc(C(F)(F)F)cc(C(F)(F)F)c2)cc1 | Non-Toxic | Non-Toxic |  | Activity (U2OS [2]): Active; K (Rhodopsin (Bos taurus)): 0.44 min⁻¹
 | CC1=C(CNc2ccc(C(=O)O)cc2)C(C)(C)CCC1 |  |  | Active | 
0.61 min⁻¹ | Cc1cccc(C)c1-c1ccc(CNc2ccc(C(N)=O)cc2)o1 |  |  |  | 
0.63 min⁻¹ | CC1=C(/C=C/C(=O)N2CCC(C#N)CC2)C(C)(C)CCC1 | 50% |  |  | 
0.62 min⁻¹ | C=CC(=O)Nc1ccc(CNC(=O)c2c(C)cccc2C)cc1 | Non-Toxic | Non-Toxic |  | 
 | Cc1cccc(C)c1NC(=O)/C=C/c1ccc(C=O)cc1 | Non-Toxic | Non-Toxic | Active | 
0.59 min⁻¹ | CC1=C(CNc2ccc(C(N)=O)cc2)C(C)(C)CCC1 |  |  | Active | 
0.41 min⁻¹ | O=Cc1ccc(N2CCN(C(=O)c3cc(C(F)(F)F)cc(C(F)(F)F)c3)CC2)cc1 | Non-Toxic | Non-Toxic | Active | 
 | C=CC(=O)Nc1ccc(NC(=O)c2cc(C(F)(F)F)cc(C(F)(F)F)c2)cc1 |  |  | Active | 
 | CC1=C(/C=C/C(=O)N2CCC(NC=O)CC2)C(C)(C)CCC1 |  |  | Active | 
 | CC1=C(/C=C/C(=O)N2CCC(C(N)=O)CC2)C(C)(C)CCC1 |  |  | Active | 
 | Cc1cccc(C)c1/C=C/C(=O)NCc1ccc(C(=O)O)cc1 |  |  | Active | 
 | C=CC(=O)Nc1ccc(NC(=O)c2c(C)cccc2C)cc1 |  |  | Active | 
 | Cc1cccc(C)c1N1CCN(C(=O)c2ccc(C#N)cc2)CC1 |  |  | Active | 
 | Cc1cccc(C)c1N1CCN(C(=O)c2ccc(C(N)=O)cc2)CC1 | Non-Toxic | Non-Toxic |  | 
 | O=C(O)c1ccc(COC(=O)c2cc(C(F)(F)F)cc(C(F)(F)F)c2)cc1 | Non-Toxic | Non-Toxic |  | Activity (U2OS [2]): Active; K (Rhodopsin (Bos taurus)): 0.62 min⁻¹
0.2 min⁻¹ | CC(=O)/C=C/C1=C(C)CCCC1(C)C [BETA-IONONE] | Non-Toxic | Non-Toxic |  | half-life [3]: 3.6 min
0.64 min⁻¹ | O=Cc1ccc(C(=O)N2CCN(c3cc(C(F)(F)F)cc(C(F)(F)F)c3)CC2)cc1 | Non-Toxic | Non-Toxic | Active | 
 | Cc1cccc(C)c1C(=O)N1CCN(c2ccc(C(=O)O)cc2)CC1 |  |  | Active | 
0.31 min⁻¹ | CC1=C(CNc2ccc(C#N)cc2)C(C)(C)CCC1 | 25% |  |  | Activity (U2OS [2]): Active

Source: ChEMBL document CHEMBL5038610, “Ligand-based rational design, synthesis and evaluation of novel potential chemical chaperones for opsin” (Eur J Med Chem, 2021)
